Screening data deposited in PubChem BioAssay by several laboratories.
DNMT1 block – DNMT1 (human) enzyme inhibition | P26358 | DNMT1 molecular beacon, Hinp1I cleavage, fluorescence | inhibition (reported as % activation of signal), % at 10 µM | hit rate 0.83% among 360,000; in the data active = inhibition above about 50%
Scp1 inh – inhibitors of human Scp-1 phosphatase; Q9GZU7; Recombinant Scp1, phosphopeptide, malachite green phosphate absorbance; inhibition, % at 20 µM; hit rate 0.88% among 340,000;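 active = inhibition above about 50% at 20 µM, limit read from the data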;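 note: plate controls were DMSO wells with enzyme for no effect and wells lacking enzyme for full effect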
Target sequence (Q9GZU7 76-261 limits assumed): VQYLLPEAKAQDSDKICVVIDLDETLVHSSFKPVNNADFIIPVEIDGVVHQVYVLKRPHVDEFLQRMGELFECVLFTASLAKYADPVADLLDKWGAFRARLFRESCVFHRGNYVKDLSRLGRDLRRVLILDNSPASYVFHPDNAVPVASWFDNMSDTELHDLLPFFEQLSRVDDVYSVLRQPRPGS
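System: SCP-1 catalytic domain; Reagent: Phospho 17-mer peptide substrate; Doses: one concentration, 20 µM, with 1.0% DMSO; Incubation: 45 min room-temperature reaction, 5 min colour, 30 min stabiliser; Signal: Phosphate-binding colour reagent, absorbance read at 630 nm.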
LMPTP block – blocks human LMPTP phosphatase | P24666 | recombinant LMPTP-A, OMFP fluorogenic substrate, fluorescence intensity | inhibition, % at 20 µM | hit rate 0.22% among 360,000;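 active = compounds that cut the enzyme signal by at least half of the control window in the single-dose screen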;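 note: plate controls were DMSO wells with enzyme plus substrate for no effect and substrate without enzyme for full effect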
Target sequence (P24666 whole entry, looked up): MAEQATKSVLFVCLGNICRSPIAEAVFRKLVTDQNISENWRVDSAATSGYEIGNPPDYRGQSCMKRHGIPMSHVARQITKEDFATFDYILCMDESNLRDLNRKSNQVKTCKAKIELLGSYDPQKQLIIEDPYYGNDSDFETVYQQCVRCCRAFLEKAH
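Material: LMPTP-A; amount: 0.625 nM enzyme; doses: single 20 µM dose; times: reaction 50 min, room temperature, dark; technique: fluorescence intensity of OMFP turnover product; benchmarks: no-enzyme and uninhibited controls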
SUMO1-SIM PPI – alters human SUMO1 binding to SIM partners. SUMO1 binding to a labelled peptide, TR-FRET, 1 h. inhibition, % at 20 µM. hit rate 0.33% among 360,000. P63165. AID 602429; in the data active = inhibition above about 37%
Target sequence (P63165 whole entry, looked up): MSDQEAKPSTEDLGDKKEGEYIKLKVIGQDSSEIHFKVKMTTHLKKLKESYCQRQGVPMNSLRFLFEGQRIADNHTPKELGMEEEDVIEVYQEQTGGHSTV
CASP6 VEID inh – inhibitors of human caspase-6; purified caspase-6, Z-VEID-R110 cleavage fluorescence; AID 686996; inhibition, % at 12.5 µM; hit rate 0.53% among 350,000;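 active = mean inhibition across replicates at least about 35%, with every replicate also reaching that limit, limit read from the data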;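 note: 0% = median of neutral control wells and 100% = no fluorescence left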
STEP block – inhibitors of human striatal-enriched phosphatase STEP; recombinant STEP, OMFP fluorogenic substrate, fluorescence; inhibition, % at 20 µM; hit rate 0.25% among 360,000;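 active = inhibition at 20 µM, scaled per plate between control wells, above about 37%, limit read from the data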;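 note: 0% = DMSO with enzyme and substrate and 100% = substrate only without enzyme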
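Assay system: isolated STEP enzyme. Buffer or medium: pH 6.0 Bis-Tris with DTT and Tween 20. Also added: fluorogenic phosphatase substrate OMFP at 25 µM final. Dosing: 20 µM, 1% DMSO. Timing: 20 min reaction, room temperature, in the dark. Measured by: fluorescence intensity, excitation 480 nm, emission 540 nm. Evaluation: normalized % inhibition.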
DNMT1 interf DR – beacon fluorescence artifact, dose response counter-screen. shares compounds with DNMT1 block. molecular beacon fluorescence, spectral interference counter-screen. IC50, µM. 200 tested, under 10 active; call rule not given here
DNMT1 confirm – DNMT1 inhibition confirmation, single concentration. shares compounds with DNMT1 block. DNMT1 molecular beacon HinP1I cleavage, fluorescence. inhibition, % at 10 µM. hit rate 8% among 2,300;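 active = average inhibition of at least 30% in the single-concentration confirmation test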
Beacon interf – counter-screen for DNMT1 inhibitors: spectral interference | shares compounds with DNMT1 block | DNMT1 molecular beacon spectral interference counterscreen, fluorescence 485/520 | activation (fluorescence interference), % at 10 µM | hit rate 1% among 2,300 | AID 602387;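 active = activation of at least 30% at 10 µM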;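 note: DNMT1 catalytic domain with a HinP1I cleavage step and a FAM/dabcyl DNA beacon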
Numbers without * were called inactive; / = no result given. Hits are enriched below; roughly 1.7% of the tested compounds scored in any of these assays.

SMILES	DNMT1 block	Scp1 inh	LMPTP block	SUMO1-SIM PPI	CASP6 VEID inh	STEP block	DNMT1 confirm	Beacon interf	others
Fc1ccc(CSc2ccc3nnc(-c4cccs4)n3n2)cc1	12.8	2.6	-0.4	0.7	-0.9	-2.8	/	/
CCOC(=O)NC(=O)CSc1nnnn1-c1ccc(C)cc1	0.0	0.6	-2.2	3.2	/	-1.8	/	/
COc1ccc(-n2nc(C(=O)Nc3ccc(OC)c(OC)c3)c3c4ccccc4n(C)c3c2=O)cc1	60.0*	-3.4	3.1	-3.6	/	3.4	1.7	3.6
Cc1cc(C(=O)N/N=C/c2cc(Br)c(Br)o2)n[nH]1	64.1*	45.7	7.0	-3.4	54.3*	17.9	-1.3	-0.6
O=C(Nc1ccc(-c2cn3ccccc3n2)cc1)c1ccc(Cl)cc1	52.6*	-0.6	35.6	2.7	/	8.7	2.5	7.7
O=Cc1cn(-c2ccccc2)nc1-c1cc2c(ccc3ccccc32)oc1=O	53.2*	-10.9	11.7	-3.3	/	1.1	1.1	-5.4
Cc1nnsc1S(=O)c1ccc(F)cc1 (stereo not given)	-0.9	-3.4	0.2	-2.7	-1.0	-2.6	/	/
O=S(=O)(c1ccccc1)N1CCc2ccccc2C1	1.9	-4.7	-0.4	-2.8	-1.3	-0.1	/	/
c1ccc(Sc2cccc3ccccc23)c(CNC2=NCCN2)c1	8.6	29.2	1.8	-10.3	/	-4.0	/	/
NNC(=O)c1[nH]c(-c2ccccc2)cc1-c1ccccc1	68.2*	2.3	1.5	-2.1	-2.5	1.2	4.1	5.0
O=c1c2c(nc3nc(Cc4ccccc4)[nH]n13)CCC2	60.5*	-5.9	-0.5	-1.0	/	-4.0	2.5	2.5
O=C(N/N=C/c1ccccc1)c1ccc(-c2ccccc2)cc1	1.6	-1.9	-1.6	6.2	1.9	-2.6	/	/
O=C(/C=C/c1ccco1)c1cccc([N+](=O)[O-])c1	61.7*	29.9	13.8	6.1	7.4	1.6	2.9	2.1
COc1ccccc1CNC(=O)COC(=O)c1cc(-c2ccco2)nc2ccccc12	99.8*	82.5*	43.1	13.4	/	23.4	27.5	2.0	DNMT1 interf DR=>99
CCc1n[nH]c(=S)n1/N=C/c1ccc2c(c1)OCO2	8.4	0.0	0.0	-0.5	/	-6.3	/	/
Cc1cc(C)cc(NC(=O)Cn2nnc(C(=O)NCCc3ccccc3)c2N)c1	67.2*	-1.4	41.0	6.4	0.4	-0.1	1.4	-1.2
N#Cc1c(-c2cccc(Br)c2)cc(-c2ccco2)[nH]c1=O	87.2*	-6.0	25.4	28.6	15.9	2.2	9.6	13.9
O=C(NC1CCSC1=O)c1ccccc1 (stereo not given)	1.3	-3.4	0.4	3.1	/	-0.2	/	/
Cc1ccc(C)c(N(C(=O)Cn2nnc(-c3cccs3)n2)C(C(=O)NC2CCCC2)c2ccncc2)c1 (stereo not given)	8.6	0.4	-1.6	4.1	/	-3.7	/	/
COc1c(C)cc(C(O)c2ncc(-c3ccccc3C)[nH]2)cc1C (stereo not given)	3.0	/	-1.2	16.3	7.7	-2.2	/	/
CSc1nnc(C)c(=O)n1COC(=O)COc1ccc(Cl)cc1	109.7*	-10.4	-0.9	3.3	0.5	-3.2	-1.9	-2.4
COc1cc2ccc(CC(N)=O)cc2cc1OC	51.8*	/	21.7	7.8	7.6	-1.3	-1.2	-1.2
CCOc1ccc(/C=c2\sc3nc(-c4ccco4)nn3c2=O)cc1OCC	64.7*	42.1	0.5	12.1	/	0.9	4.3	-0.7
COc1cccc(CNC(=O)Cc2ccc(Br)cc2)c1	69.7*	-0.2	-0.3	7.2	-0.3	-1.9	1.9	2.1
NC(=O)CC(NC(=O)Cc1ccc(Br)cc1)c1ccc(NC2CCCC2)c([N+](=O)[O-])c1 (stereo not given)	53.8*	-5.6	1.5	-11.8	/	2.9	3.1	1.6
SMILES	DNMT1 block	Scp1 inh	LMPTP block	SUMO1-SIM PPI	CASP6 VEID inh	STEP block	DNMT1 confirm	Beacon interf	others
C=CCN(C(=O)c1csnn1)C(C(=O)NCc1ccc(F)cc1)c1ccccc1F (stereo not given)	54.1*	-9.6	-1.2	-5.5	0.1	0.7	1.9	4.9
O=C(NCc1ccccc1C(F)(F)F)c1cccc2c1C(=O)c1ccc(N3CCOCC3)cc1S2(=O)=O	62.4*	-0.2	-2.0	-1.8	-1.4	-0.3	7.1	7.7
COc1ccc(-c2noc(CCC(=O)N3CCC(c4cc(C)ccc4C)CC3)n2)cc1	49.9	-6.6	9.3	0.8	2.3	5.4	0.0	0.4
CSc1nc(C)cc(OCCNS(=O)(=O)c2cc(C)ccc2C)n1	67.0*	-2.3	-0.4	1.4	/	-14.3	0.4	5.8
O=C(CCCOc1ccc(Cl)cc1Cl)NNC(=O)c1ccc(NC(=O)c2ccccc2)cc1	73.0*	40.7	68.7*	0.3	-1.2	6.0	-0.2	-1.8
O=C(O)CCN1C(=O)/C(=C\c2ccc(OCc3ccccc3)c(OCc3ccccc3)c2)SC1=S	98.3*	15.6	14.4	24.1	13.3	7.4	21.8	1.4
O=C(N/N=C/c1ccc([N+](=O)[O-])cc1)c1cc(-c2ccc3c(c2)OCO3)n[nH]1	50.2*	-7.8	3.8	14.5	0.3	1.0	0.3	-6.4
CCOC(=O)C1=C(C)N=c2s/c(=C\c3ccc(OCC(=O)O)cc3)c(=O)n2C1c1ccc(OC(C)C)cc1 (stereo not given)	-1.6	6.6	0.9	1.2	/	14.1	/	/
COc1ccc(Br)cc1C(=O)Nc1ccc(C(=O)NCC(C)C)cc1	-0.3	-8.1	-0.3	2.2	4.7	-0.2	/	/
Nc1cc(C(=O)OCC(=O)Nc2cccc(S(=O)(=O)N3CCOCC3)c2)ccc1Cl	-3.2	-2.5	-0.3	2.3	-2.2	-3.1	/	/
CCCC(=O)O[C@]1(C(=O)COC(C)=O)CC[C@H]2[C@@H]3C[C@H](F)C4=CC(=O)C=C[C@]4(C)[C@@]3(F)[C@@H](O)C[C@@]21C	-4.8	-13.9	-0.3	-0.7	5.4	-0.9	/	/
COc1cccc(N(C(=O)Cn2nnc(-c3cccs3)n2)C(C(=O)NC2CCCCC2)c2ccncc2)c1 (stereo not given)	68.4*	-10.8	1.6	1.9	/	-2.3	-0.3	-1.7
Cc1cc(=O)[nH]c(SCCCOc2ccc(F)cc2)n1	2.2	-1.1	-1.4	1.8	/	-0.4	/	/
Cc1ccc(N2CC(C(=O)NCCN3CCOCC3)CC2=O)cc1 (stereo not given)	1.5	-2.0	-1.8	-4.8	1.1	-0.9	/	/
